# This is a sample that favours compounds with a hit; in the whole collection about 3.4% have one here.
# PHOSPHO1 block: blocks human PHOSPHO1 phosphatase activity | recombinant PHOSPHO1, absorbance phosphatase assay | hit rate 1.1% among 290,000 | inhibition, % at 13.3 µM | Q8TCT1; in the data active = inhibition above about 60%
# Target sequence (Q8TCT1 whole entry, looked up): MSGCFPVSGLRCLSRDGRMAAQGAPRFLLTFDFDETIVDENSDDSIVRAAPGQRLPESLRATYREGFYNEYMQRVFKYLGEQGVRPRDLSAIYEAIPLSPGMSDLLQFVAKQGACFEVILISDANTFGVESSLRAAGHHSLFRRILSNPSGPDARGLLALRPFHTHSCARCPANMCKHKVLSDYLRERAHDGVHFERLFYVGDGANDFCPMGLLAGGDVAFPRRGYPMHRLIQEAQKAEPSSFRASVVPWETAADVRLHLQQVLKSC
# HMGR II inh: inhibitors of class II HMG-CoA reductase from Enterococcus faecalis; inhibition, % at 10 µM; purified E. faecalis HMGR, NADPH absorbance 340 nm kinetic; hit rate 0.41% among 190,000; AID 1066;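 active = inhibition above a set limit, the median over all tested compounds plus 3 SD, cut at about 9.5% in these data; inconclusive = no clear call, values can overlap the other calls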;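 note: enzyme runs in reverse so mevalonate oxidation gives rising NADPH absorbance; 0% = complete reaction with DMSO and 100% = background rate lacking mevalonate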
# RanGTP-Impb inh: disruptors of Ran-importin-beta complex formation – biochemical, FRET, CFP-Ran, YFP-importin-beta, homogeneous, primary screen; inhibition, % (no concentration beside the values); hit rate 1.1% among 300,000; cell-free CFP-Ran/YFP-importin-beta FRET ratio;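 active = more than half of the replicate wells show a fall in the fluorescence ratio signal beyond about 16%, limit read from the data, passing the limit was not always enough; inconclusive = exactly half of the replicate wells pass the set limit; inactive = fewer than half of replicates pass the limit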;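 note: 0% = DMSO wells and 100% = Ran loaded with GDP instead of GTP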
# Runt-SMMHC FRET: Runt domain-CBFb-SMMHC interaction inhibition; Q01196+Q13951; Cerulean-Runt/Venus-CBFb-SMMHC FRET ratio 530/480, 1 h; inhibition, % at 20 µM; hit rate 0.74% among 220,000;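 active = mean inhibition across duplicate retests at 20 µM reaching about 50%, limit read from the data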;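 note: 0% = DMSO wells and 100% = wells with excess untagged CBFb-SMMHC; inhibitors lower the FRET ratio by blocking Runt binding to CBFb-SMMHC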
# Wee1 degr inh: blocks degradation of human Wee1 kinase. HeLa Luc-Wee1K328M stability, luciferase luminescence; 100% = proteasome inhibitor MG132 effect. hit rate 1.2% among 220,000. reporter increase, % at 5 µM. AID 1321. P30291;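 active = activation above the mean of all tested compounds plus 3 SD, set per screening run, cut at about 8.8% in these data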;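 note: cells exposed to compound for 20 h before luminescence read; 0% = DMSO alone and 100% = MG132 at 30 µM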
# Runt-CBFb FRET: blocks binding of human RUNX1 Runt domain to CBFb; inhibition, % at 20 µM; Cerulean-Runt/Venus-CBFb FRET ratio 530/480, 1 h; AID 1496; hit rate 0.46% among 220,000; Q01196+Q13951;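 active = inhibition over about 50% at 20 µM in the single-dose screen, limit read from the data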;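 note: 0% = DMSO wells and 100% = excess unlabeled CBFb competitor control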
#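 System: Cerulean-labeled Runt domain protein | Quantity: 100 nM of each labeled protein | Schedule: 1 h compound exposure, room temperature | Detection: Fluorescence energy transfer, 422 nm excitation, 530/480 nm emission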
# The depositor's hits bear a star; ? = inconclusive; · = not tested or not shown.
SMILES,PHOSPHO1 block,HMGR II inh,RanGTP-Impb inh,Runt-SMMHC FRET,Wee1 degr inh,Runt-CBFb FRET
Cc1ccc(OCc2n[nH]c(=S)n2C2CCCCC2)cc1,90.6*,3.1,4.7,4.8,2.3,20.0
O=C(CNC(=S)N(Cc1ccccc1F)C1CCCCC1)NCCCN1CCOCC1,-0.8,12.6*,·,-3.7,0.0,0.1
CC(=O)C1=C(C)NC(SCC(N)=O)=C(C#N)C1c1ccco1 (stereo unspecified),-53.8,1.4,-0.6,-0.7,-3.6,5.0
CCN(CC)c1ccc(NC(=O)c2cc(Cl)ccc2OC)cc1,75.8*,2.5,5.3,10.5,3.5,9.5
COc1ccc(S(=O)(=O)N2CCOC2CNC(=O)C(=O)NCc2ccc(F)cc2)cc1OC (stereo unspecified),35.2,·,5.6,·,·,·
CN1/C(=C\C(=O)c2cccc([N+](=O)[O-])c2)Sc2ccccc21,28.0,·,-1.3,·,·,·
Nc1ccc2c(c1)N=[N+]([O-])c1cc(N)ccc1C2,37.7,·,31.7*,-3.4,-1.3,0.9
CCn1cc(Br)c(C(=O)Nc2ccc(Cl)c(Cl)c2)n1,12.2,-6.3,57.2*,2.8,-1.5,-3.5
C=CCNc1nnc(SC2CC(=O)N(c3ccc(OC)cc3)C2=O)s1 (stereo unspecified),92.8*,-9.5,2.5,9.1,0.3,14.5
COc1ccc(C2(c3ccc(OC)cc3)NC(=O)N(CC(=O)NCC(F)(F)F)C2=O)cc1,4.3,·,6.7,·,·,·
Cc1c(Br)c(C(F)(F)F)nn1CC(=O)NCCCn1ccnc1,36.7,-1.4,7.0,0.3,-2.8,-2.0
COCCCN1C(=O)C(=O)/C(=C(/O)c2ccc(S(=O)(=O)N3CCCCC3)cc2)C1c1ccc(O)c(OC)c1 (stereo unspecified),24.0,·,1.4,·,·,·
O=C(COC(=O)CN1C(=O)COc2ccccc21)NC1CCCCC1,·,·,-0.5,·,·,·
Cc1ccccc1-n1c(SCC(=O)c2cc(C)n(C)c2C)nnc1-c1cccnc1,86.5*,-4.6,2.7,-1.5,-1.8,2.4
COc1ccc(NS(=O)(=O)c2ccc3c(c2)NC(=O)CCS3)cc1Cl,17.4,·,-0.4,·,·,·
O=C(O)c1ccccc1CSc1nc2ccccc2n1Cc1ccccc1C(=O)O,-18.8,11.4*,2.9,2.8,-2.4,-2.3
O=C(O)CN1C(=O)C2C3CC(C2C1=O)C1C(c2ccccc2)c2sc(=O)[nH]c2SC31 (stereo unspecified),-9.7,5.1,65.3*,33.9,-0.2,42.0
Cc1[nH]c2ccccc2c1Cc1n[nH]c(=S)n1C,-16.5,-4.3,-0.7,6.3,-1.8,-2.2
CC(=O)C1=C(O)C(=O)N(c2ccc(O)cc2)C1c1ccc([N+](=O)[O-])cc1 (stereo unspecified),23.9,-3.9,2.8,·,9.3*,·
Cc1cc2c(C)cc(=O)oc2c2c1NCCC2,2.2,-5.7,10.2,60.5*,-0.6,17.4
COc1ccc(OCc2n[nH]c(=S)n2-c2ccc(C)cc2)cc1,91.9*,-4.0,1.6,·,-1.7,·
COc1cc(CN2CCNC(=O)C2CC(=O)NCCCC2CCCC2)cc(OC)c1 (stereo unspecified),36.8,·,-1.2,·,·,·
COc1cccc(C2N(Cc3ccccc3)C(=O)C2(F)F)c1OC (stereo unspecified),44.9,·,-2.0,·,·,·
C=C(C)COc1ccc(-c2[nH]ncc2Oc2ccccc2OC)c(O)c1,21.3,-5.6,-0.1,0.4,-1.1,2.3
O=C1C2C3CCC(C3)C2C(=O)N1c1ccc(OS(=O)(=O)c2ccccc2)cc1 (stereo unspecified),60.0*,-4.4,2.7,0.8,2.7,-0.8
SMILES,PHOSPHO1 block,HMGR II inh,RanGTP-Impb inh,Runt-SMMHC FRET,Wee1 degr inh,Runt-CBFb FRET
C=C1c2cc(C)ccc2NC(=O)N1c1ccc(C)cc1,73.3*,-3.2,-4.5,-1.5,-1.0,0.8
N=C(N)N=Nc1c(O)[nH]c2ccc(Br)cc12,1.5,-0.7,1.6,-1.4,0.5,-0.5
CCSc1nnc(NC(=O)CN2C(=O)C3CC=CCC3C2=O)s1 (stereo unspecified),-4.5,14.1*,1.8,-0.9,0.1,-0.8
C=CCn1c(Cc2nc3ccccc3[nH]2)n[nH]c1=S,89.9*,-0.9,?,2.8,-4.0,5.7
Nc1ccc(-c2nc3ccc(C(=O)O)cc3s2)cc1,-13.4,2.2,-5.8,85.7*,-6.0,35.8
COc1ccccc1CNC(=O)c1ccncc1,29.1,·,23.3*,·,·,·
Cc1ccc(C)c(C(=O)CSc2n[nH]c(-c3ccncc3)n2)c1,63.9*,1.9,-5.0,-112.7,-1.5,-1.2
N#Cc1c(N)n(CCCN2CCOCC2)c2nc3ccccc3nc12,-0.2,3.2,·,62.5*,-3.9,84.5*
Cc1cccc(C(=O)N2CCN(Cc3ccc4c(c3)OCO4)CC2)c1,-11.0,2.2,4.5,2.7,9.3*,1.9
COC(=O)COc1ccc(/C=C2\SC(=O)N(CC(=O)Nc3ccccc3F)C2=O)cc1,8.5,·,-1.7,·,·,·
Cc1ccccc1NC(=S)NCc1ccc2c(c1)cc(C)n2C,-11.1,15.3*,?,2.8,0.9,-11.1
Cc1c(OCC(=O)NCC(O)c2ccccc2)ccc2c(-c3ccccc3)cc(=O)oc12 (stereo unspecified),13.1,·,3.1,·,·,·
O=[N+]([O-])c1cc(S(=O)(=O)NCCN2CCOCC2)ccc1Cl,26.9,·,2.6,·,·,·
C=C(C)c1cccc(C(C)(C)NC(=O)NC2CCN(Cc3ccccc3)CC2)c1,14.1,·,0.8,·,·,·
COc1ccc(S(=O)(=O)NCCc2csc(-c3cccnc3)n2)cc1,42.3,-9.3,2.4,2.0,-0.3,-2.5
COC(=O)c1c(C(=O)OC)c(-c2ccccc2)n2c1CS(=O)(=O)C2,9.1,-4.1,21.5*,-1.0,-2.6,1.3
COc1ccc(S(=O)(=O)N2CCC(C(=O)NCCCN3CCOCC3)CC2)cc1,1.9,·,-5.5,·,·,·
COc1ccc(NC(=O)/C(C#N)=C\c2ccc(OCc3ccc(C(=O)O)cc3)c(OC)c2)cc1,70.5*,1.4,-4.7,0.2,-2.0,-2.7
CCCCCn1c(NC(=O)c2ccco2)c(S(=O)(=O)c2ccc(C)cc2)c2nc3ccccc3nc21,37.9,8.3,80.2*,147.3*,0.1,9.5
NC(=O)NN=C1C2CCCC1C(c1ccccc1)NC2c1ccccc1 (stereo unspecified),33.1,·,-0.1,0.3,-2.7,-1.7
CC(NC(=S)N1CCOCC1)c1ccccc1 (stereo unspecified),1.5,-6.8,-0.2,4.9,1.0,-3.2
COc1ccc(Cl)cc1C(=O)Nc1ccncc1,12.8,·,-2.9,·,·,·
COc1ccc2c(c1OC)C(=O)N(c1cccc(NC(C)=O)c1)C2,·,·,-0.3,·,·,·
CCCCCCCCCC(=O)Nc1cccnc1,40.8,10.4*,2.1,-1.2,-3.6,-4.7

# Screening data from PubChem BioAssay.
